In ChEMBL document CHEMBL1124219, “Inhibition of porcine pepsin by two substrate analogues containing statine. The effect of histidine at the P2 subsite on the inhibition of aspartic proteinases” (J Med Chem, 1988) one finds IC50 and Ki data, which are given here for 18 compounds.

In general, IC50 refers to the concentration needed to halve the response being measured. Low values mean greater potency in that assay, high ones weaker potency in that assay.

The target in test [1] is T1, Pepsin A (Homo sapiens, UniProt P0DJD9). The test can be described thus: Inhibition of human pepsin at pH 3.1.
Test [2] addresses T2, Cathepsin D (Bos taurus, UniProt P80209).
T2 sequence (P80209 whole entry): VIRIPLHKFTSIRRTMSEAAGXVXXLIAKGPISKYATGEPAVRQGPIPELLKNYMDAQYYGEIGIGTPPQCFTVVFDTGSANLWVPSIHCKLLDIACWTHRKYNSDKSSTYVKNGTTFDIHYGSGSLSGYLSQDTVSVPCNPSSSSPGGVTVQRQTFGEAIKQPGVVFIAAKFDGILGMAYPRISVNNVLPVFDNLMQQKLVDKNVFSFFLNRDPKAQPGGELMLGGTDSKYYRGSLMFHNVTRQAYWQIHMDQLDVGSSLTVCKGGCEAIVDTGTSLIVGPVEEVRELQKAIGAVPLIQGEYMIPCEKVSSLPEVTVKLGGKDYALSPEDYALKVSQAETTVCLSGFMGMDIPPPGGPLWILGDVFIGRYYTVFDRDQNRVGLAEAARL
The experiment in a line: Inhibition of bovine cathepsin D at pH 3.1.

Test [3] has as its target T2, Cathepsin D. The experiment in a line: Inhibition of bovine cathepsin D at pH 3.2.
In test [4] the target is T1, Pepsin A. The test can be described thus: Inhibition of human pepsin at pH 2.0.
Test [5] concerns the target T3, Renin (Homo sapiens, UniProt P00797).
T3 sequence (P00797 whole entry): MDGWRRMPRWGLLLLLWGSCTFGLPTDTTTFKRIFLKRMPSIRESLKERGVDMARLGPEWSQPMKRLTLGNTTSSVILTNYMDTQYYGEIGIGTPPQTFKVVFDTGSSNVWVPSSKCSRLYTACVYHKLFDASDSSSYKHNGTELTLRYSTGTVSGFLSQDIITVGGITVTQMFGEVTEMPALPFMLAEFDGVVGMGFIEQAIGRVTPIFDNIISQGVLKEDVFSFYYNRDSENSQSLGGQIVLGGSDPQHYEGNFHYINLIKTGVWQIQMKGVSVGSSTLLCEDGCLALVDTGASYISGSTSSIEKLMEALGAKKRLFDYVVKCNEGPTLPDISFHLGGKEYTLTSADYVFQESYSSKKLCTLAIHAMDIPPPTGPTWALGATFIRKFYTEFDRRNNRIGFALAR
The test can be described thus: Inhibition of human renin at pH 7.0.

Test [6] has as its target T3, Renin. The test can be described thus: Inhibition of human renin at pH 6.0.
The target in test [7] is T4, Pepsin A (Sus scrofa, UniProt P00791). The test can be described thus: Inhibition of porcine pepsin at pH 2.0.
The target in test [8] is T4, Pepsin A. The experiment in a line: Inhibition of porcine pepsin at pH 4.0. Put shortly:
(§1)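 Hydrolysis was followed as the absorbance drop at 290 nm over the first 5–10% of reaction. Percent activity was plotted against inhibitor concentration to give IC50, and Ki = (IC50 − 0.5Et)/(1 + S/Km).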

For test [9], the target named is T3, Renin. The test can be described thus: Inhibition of human renin at pH 7.4.
The target of test [10] is T4, Pepsin A. The experiment in a line: Inhibition of porcine pepsin at pH 1.9.
Test [11] addresses T2, Cathepsin D. The experiment in a line: Inhibition of bovine cathepsin D at pH 3.3(no inhibition).
The target of test [12] is T4, Pepsin A. The experiment in a line: Inhibition of porcine pepsin at pH 4. Put shortly:
as §1

Test [13] concerns the target T4, Pepsin A. The test can be described thus: Inhibition of porcine pepsin at pH 4.0 (time-dependent inhibition, T1/2>30 s).

*1 amine or outer side, *2 acyl side, *3 side chain or, on linkers, in order; H or OH if unused. Where a SMILES comes first, the peptide text is derived from it. [ ]: non-standard residue; d: D form. The star is where a group is joined. ξ: configuration not given here. Sta(3ξ) = CC(C)C[C@H](N[*:1])C(O)CC(=O)[*:2]; X1 = CC(C)CC(N[*:1])C(O)CC(C(=O)[*:2])C(C)C; Sta = CC(C)C[C@H](N)[C@@H](O)CC(=O)O; NMeH = CN[C@@H](Cc1c[nH]cn1)C(=O)O; NHCH2(2-pyridyl) = c1ccc(CN*)nc1; Isobutyryl = CC(C)C(=O)*; Boc = CC(C)(C)OC(=O)*

T4 sequence (P00791 whole entry): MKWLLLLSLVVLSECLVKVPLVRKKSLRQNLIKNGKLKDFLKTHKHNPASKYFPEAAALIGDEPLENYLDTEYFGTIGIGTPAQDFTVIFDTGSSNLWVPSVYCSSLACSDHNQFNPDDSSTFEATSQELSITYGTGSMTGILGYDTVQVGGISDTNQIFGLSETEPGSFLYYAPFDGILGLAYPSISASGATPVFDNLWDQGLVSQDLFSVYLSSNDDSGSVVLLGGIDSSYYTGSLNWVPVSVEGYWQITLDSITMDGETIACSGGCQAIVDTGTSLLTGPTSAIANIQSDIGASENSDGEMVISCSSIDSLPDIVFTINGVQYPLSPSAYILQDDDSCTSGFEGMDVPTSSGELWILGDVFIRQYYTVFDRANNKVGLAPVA
T1 sequence (P0DJD9 whole entry): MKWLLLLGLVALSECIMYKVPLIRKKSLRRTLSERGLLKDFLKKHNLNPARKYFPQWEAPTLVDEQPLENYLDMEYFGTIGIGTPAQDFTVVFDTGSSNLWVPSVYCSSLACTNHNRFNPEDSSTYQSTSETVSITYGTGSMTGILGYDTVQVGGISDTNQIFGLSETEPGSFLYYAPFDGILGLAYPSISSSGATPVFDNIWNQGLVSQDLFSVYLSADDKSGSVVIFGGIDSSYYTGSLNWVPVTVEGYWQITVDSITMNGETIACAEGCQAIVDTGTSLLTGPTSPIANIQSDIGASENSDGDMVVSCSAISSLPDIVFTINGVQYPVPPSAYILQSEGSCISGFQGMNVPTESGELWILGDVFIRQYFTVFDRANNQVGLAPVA

`CC[C@H](C)[C@H](NC(=O)C(F)(F)C(=O)[C@H](CC(C)C)NC(=O)[C@H](Cc1c[nH]cn1)NC(=O)[C@H](Cc1ccccc1)NC(=O)OC(C)(C)C)C(=O)NCc1ccccn1`: the IC50 stood at 60000 nM at Pepsin A [1], 40000 nM at Cathepsin D [2], 1700 nM at Cathepsin D [3] and 42000 nM against Pepsin A [4].

In the case of `CC[C@H](C)[C@H](NC(=O)C(F)(F)C(=O)C(CC(C)C)NC(=O)[C@H](Cc1c[nH]cn1)NC(=O)[C@H](Cc1ccccc1)NC(=O)OC(C)(C)C)C(=O)NCc1ccccn1` (stereo not given in full), the IC50 amounted to 10 nM against Renin [5] and 1.4 nM against Renin [6].

On Pepsin A [7], `COC(=O)CC(O)[C@H](CC(C)C)NC(=O)[C@H](C)NC(=O)CC(O)[C@H](CC(C)C)NC(=O)[C@@H](NC(=O)[C@H](Cc1ccccc1)NC(=O)OCc1ccccc1)C(C)C` (stereo not given in full) showed an IC50 of 60 nM.

For the compound `COC(=O)CC(O)[C@H](CC(C)C)NC(=O)[C@H](C)NC(=O)CC(O)[C@H](CC(C)C)NC(=O)[C@H](Cc1ccccc1)NC(=O)[C@H](Cc1ccccc1)NC(=O)OC(C)(C)C` (stereo not given in full), the half-inhibitory concentration (IC50) on Pepsin A [7] was found to be 14 nM; at Renin [6], 3.5 nM.

With `COC(=O)CC(O)[C@H](CC(C)C)NC(=O)[C@H](C)NC(=O)CC(O)[C@H](CC(C)C)NC(=O)[C@H](Cc1c[nH]cn1)NC(=O)[C@H](Cc1c[nH]c2ccccc12)NC(=O)OC(C)(C)C` (stereo not given in full), the IC50 against Pepsin A [7] turned out to be 850 nM; on Renin [6], 5.5 nM.

On to `COC(=O)[C@H](Cc1ccccc1)NC(=O)[C@H](CC(C)C)NC(=O)CC(O)[C@H](CC(C)C)NC(=O)CCCNC(=O)[C@H](Cc1ccccc1)NC(=O)[C@@H]1CCCN1C(=O)CCCN` (stereo not given in full), for which the values for the Ki at Pepsin A [8] and at Renin [9] were less than 1 nM and 9 nM, respectively.

Take `COC(=O)[C@H](Cc1ccccc1)NC(=O)[C@H](CC(C)C)NC(=O)CC(O)[C@H](CC(C)C)NC(=O)[C@H](Cc1c[nH]cn1)NC(=O)COC(=O)C(C)(C)C` (stereo not given in full): the Ki was determined as 67 nM on Pepsin A [8] and 1100 nM at Renin [9].

For `COC(=O)[C@H](Cc1ccccc1)NC(=O)[C@H](CC(C)C)NC(=O)CC(O)[C@H](CC(C)C)NC(=O)[C@H](CC(C)C)NC(=O)COC(=O)C(C)(C)C` (stereo not given in full), the Ki worked out at 12 nM at Pepsin A [8] and 1700 nM at Renin [9].

As for `CC(C)CC(NC(=O)CCc1ccccc1)SCC(O)C(CC1CCCCC1)NC(=O)[C@H](Cc1cnc[nH]1)NC(=O)[C@H](Cc1ccccc1)NC(=O)OC(C)(C)C` (stereo not given in full), the IC50 at Cathepsin D [2] was greater than 100000 nM; on Pepsin A [10] it was greater than 100000 nM; on Renin [6], 7 nM.

As to `CC[C@H](C)[C@H](NC(=O)[C@@H](NC[C@H](CC(C)C)NC(=O)[C@H](Cc1c[nH]cn1)NC(=O)[C@H](Cc1ccccc1)NC(=O)[C@@H]1CCCN1C(=O)[C@H](Cc1c[nH]cn1)NC(=O)[C@@H]1CCCN1)C(C)C)C(=O)N[C@@H](Cc1c[nH]cn1)C(=O)N[C@@H](CCCCN)C(=O)O`, the IC50 against Cathepsin D [11] is greater than 700000 nM; against Renin [5], 10 nM.

As to `CC[C@H](C)[C@H](NC(=O)C(CC(O)C(CC(C)C)NC(=O)[C@H](Cc1c[nH]cn1)N(C)C(=O)[C@H](Cc1ccccc1)NC(=O)[C@@H]1CCCN1C(=O)OC(C)(C)C)C(C)C)C(=O)NCc1ccccn1` (stereo not given in full) (Boc-PF[NMeH][X1]I-{NHCH2(2-pyridyl)}), the IC50 was found to be 6800 nM against Pepsin A [7], 0.26 nM at Renin [6] and 6300 nM at Cathepsin D [3].

`COC(=O)[C@H](Cc1ccccc1)NC(=O)[C@H](C)NC(=O)C[C@H](O)[C@H](CC(C)C)NC(=O)[C@H](Cc1c[nH]cn1)NC(=O)CNC(=O)[C@@H](N)Cc1ccccc1` (H-FGH[Sta]AF-OMe): the Ki on Pepsin A [12] was determined as 150 nM.

On to `COC(=O)[C@H](Cc1ccccc1)NC(=O)[C@H](C)NC(=O)C[C@H](O)[C@H](CC(C)C)NC(=O)[C@@H](NC(=O)CNC(=O)[C@@H](N)Cc1ccccc1)C(C)C` (H-FGV[Sta]AF-OMe), for which, at Pepsin A [13], the Ki is less than 1 nM.

`CC(C)C[C@H](NC(=O)CC(O)[C@H](CC(C)C)NC(=O)[C@H](Cc1c[nH]cn1)NC(=O)[C@H](Cc1ccccc1)NC(=O)[C@@H]1CCCN1C(=O)[C@@H](N)Cc1c[nH]cn1)C(=O)N[C@@H](Cc1ccccc1)C(N)=O` (stereo not given in full) (H-HPFH[Sta(3ξ)]LF-NH2): the Ki is 34 nM on Pepsin A [8] and 8 nM on Renin [9].

`CC(C)C[C@H](NC(=O)CC(O)[C@H](CC(C)C)NC(=O)[C@H](C)NC(=O)[C@H](Cc1ccccc1)NC(=O)[C@@H]1CCCN1C(=O)[C@H](Cc1c[nH]cn1)NC(=O)C(C)C)C(=O)N[C@@H](Cc1ccccc1)C(N)=O` (stereo not given in full) (Isobutyryl-HPFA[Sta(3ξ)]LF-NH2): the Ki was determined as 4 nM on Pepsin A [8] and 99 nM at Renin [9].

For the compound `CC(C)C[C@H](NC(=O)CC(O)[C@H](CC(C)C)NC(=O)[C@H](Cc1c[nH]cn1)NC(=O)[C@H](Cc1ccccc1)NC(=O)[C@@H]1CCCN1C(=O)[C@H](Cc1c[nH]cn1)NC(=O)C(C)C)C(=O)N[C@@H](Cc1ccccc1)C(N)=O` (stereo not given in full) (Isobutyryl-HPFH[Sta(3ξ)]LF-NH2), the Ki on Pepsin A [8] worked out at 23 nM; at Renin [9], 16 nM.

For `COC(=O)CC(O)[C@H](CC(C)C)NC(=O)[C@H](C)NC(=O)CC(O)[C@H](CC(C)C)NC(=O)[C@H](Cc1cnc[nH]1)NC(=O)[C@H](Cc1ccccc1)NC(=O)OC(C)(C)C` (stereo in doubt; 15), 1300 nM corresponded to half-maximal inhibition against Pepsin A [7] (IC50).

Regarding `COC(=O)CC(O)[C@H](CC(C)C)NC(=O)[C@H](C)NC(=O)CC(O)[C@H](CC(C)C)NC(=O)[C@H](Cc1cnc[nH]1)NC(=O)[C@H](Cc1ccccc1)NC(=O)OC(C)(C)C` (stereo in doubt; 17), at Pepsin A [7], the midpoint of inhibition, the IC50, lay at 1300 nM.
